Reference: ChEMBL document CHEMBL1687766, “In vitro activity of the new multivalent glycopeptide-cephalosporin antibiotic TD-1792 against vancomycin-nonsusceptible Staphylococcus isolates” (Antimicrob Agents Chemother, 2010)

Legend:
Staphylococcus aureus [1] = assay: Antimicrobial activity against vancomycin-resistant Staphylococcus aureus isolate MI assessed as bacterial count at 32 times MIC after 24 hrs by colony counting method; type: functional
In short: (§1)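 Time-kill in triplicate. Mid-exponential culture (OD600 ~0.3) diluted in supplemented Mueller-Hinton broth to 5 × 10^6 CFU/ml. Daptomycin was run at physiologic calcium, 1.1 to 1.3 mM. […] Samples at 0, 1, 4, 8 and 24 h were diluted in cold saline or vacuum filtered, then spiral-plated on BHI agar for 24 h at 35°C. Value is the log10 CFU/ml change from baseline at 24 h.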

Staphylococcus aureus [2] = assay: Antimicrobial activity against vancomycin-resistant Staphylococcus aureus isolate PA assessed as bacterial count at 4 times MIC after 24 hrs by colony counting method in presence of 50% human serum; type: functional
In short: (§2)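 Time-kill in triplicate, starting inoculum 5 × 10^6 CFU/ml from a mid-exponential culture. Medium was 50% heat-treated, filtered human serum plus 50% broth, final 25 SMHB for TD-1792 and 50 SMHB for daptomycin. Drug at multiples of MIC. Samples to 24 h were plated on BHI agar for 24 h at 35°C. Value is the log10 CFU/ml change from baseline at 24 h.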

Staphylococcus aureus [3] = assay: Antimicrobial activity against vancomycin-resistant Staphylococcus aureus isolate PA assessed as bacterial count at 16 times MIC after 24 hrs by colony counting method in presence of 50% human serum; type: functional; in short: as §2
Staphylococcus aureus [4] = assay: Antimicrobial activity against methicillin-resistant Staphylococcus aureus infected in patient with complicated skin and skin structure infections assessed as cure rate; type: functional
Staphylococcus aureus [5] = assay: Antimicrobial activity against vancomycin-resistant Staphylococcus aureus isolate PA assessed as bacterial count at 8 times MIC after 24 hrs by colony counting method; type: functional; in short: as §1
[6] = Plasma protein binding in human in presence of human serum; type: ADME, cell-free; conditions: read-out: PPB (converted)

SMILES	log10CFU/ml (Staphylococcus aureus [1])	log10CFU/ml (Staphylococcus aureus [2])	log10CFU/ml (Staphylococcus aureus [3])	Activity (Staphylococcus aureus [4])	log10CFU/ml (Staphylococcus aureus [5])	fraction unbound [6]
CN[C@H](CC(C)C)C(=O)N[C@H]1C(=O)N[C@@H](CC(N)=O)C(=O)N[C@H]2C(=O)N[C@H]3C(=O)N[C@H](C(=O)N[C@H](C(=O)NCCCO/N=C(\C(=O)N[C@@H]4C(=O)N5C(C(=O)[O-])=C(C[n+]6ccccc6)CS[C@H]45)c4nc(N)sc4Cl)c4cc(O)cc(O)c4-c4cc3ccc4O)[C@H](O)c3ccc(c(Cl)c3)Oc3cc2cc(c3O[C@@H]2O[C@H](CO)[C@@H](O)[C@H](O)[C@H]2O[C@H]2C[C@](C)(N)[C@H](O)[C@H](C)O2)Oc2ccc(cc2Cl)[C@H]1O	5.13	4.04	5.15	94.7%		
CCCCCCCCCC(=O)N[C@@H](Cc1c[nH]c2ccccc12)C(=O)N[C@H](CC(N)=O)C(=O)N[C@@H](CC(=O)O)C(=O)N[C@@H]1C(=O)NCC(=O)N[C@@H](CCCN)C(=O)N[C@@H](CC(=O)O)C(=O)N[C@H](C)C(=O)N[C@@H](CC(=O)O)C(=O)NCC(=O)N[C@H](CO)C(=O)N[C@@H]([C@H](C)CC(=O)O)C(=O)N[C@@H](CC(=O)c2ccccc2N)C(=O)O[C@@H]1C					4.95	0.08
